Test results from ChEMBL document CHEMBL4627411, “Novel Piperidinyl-Azetidines as Potent and Selective CCR4 Antagonists Elicit Antitumor Response as a Single Agent and in Combination with Checkpoint Inhibitors” (J Med Chem, 2020).
The source made the active and inactive calls. The calls are words filed in the database; no cut-off is given here.

Assays:
[1] = Oral bioavailability in rat at 2 mg/kg; format: ADME, organism-based; details: in vivo
In short: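 Rat in vivo PK. Oral dose of 2 mg/kg; %F derived.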

[2] = biological target: Cytochrome P450 2C9 (Homo sapiens, UniProt P11712); assay: Inhibition of CYP2C9 in human liver microsomes using diclofenac sodium salt as substrate incubated for 20 mins in presence of NADPH by LC-MS/MS analysis; format: ADME
Sequence of Cytochrome P450 2C9 (P11712 whole entry): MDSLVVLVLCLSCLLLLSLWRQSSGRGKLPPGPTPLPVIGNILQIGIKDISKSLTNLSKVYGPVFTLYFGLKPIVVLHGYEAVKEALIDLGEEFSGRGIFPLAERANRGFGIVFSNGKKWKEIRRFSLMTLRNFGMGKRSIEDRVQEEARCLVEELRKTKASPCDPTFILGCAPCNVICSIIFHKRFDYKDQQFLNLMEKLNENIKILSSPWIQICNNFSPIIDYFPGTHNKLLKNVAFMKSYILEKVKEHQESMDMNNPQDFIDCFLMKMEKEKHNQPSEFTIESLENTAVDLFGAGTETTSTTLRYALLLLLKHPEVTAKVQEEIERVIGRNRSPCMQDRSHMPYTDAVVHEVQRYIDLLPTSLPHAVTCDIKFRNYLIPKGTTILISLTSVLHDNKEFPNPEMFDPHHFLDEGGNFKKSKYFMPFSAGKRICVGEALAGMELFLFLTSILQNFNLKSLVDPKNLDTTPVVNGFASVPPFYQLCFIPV

[3] = biological target: Cytochrome P450 2C19 (Homo sapiens, UniProt P33261); assay: Inhibition of CYP2C19 in human liver microsomes using S-mephenytoin as substrate incubated for 20 mins in presence of NADPH by LC-MS/MS analysis; format: ADME
Sequence of Cytochrome P450 2C19 (P33261 whole entry): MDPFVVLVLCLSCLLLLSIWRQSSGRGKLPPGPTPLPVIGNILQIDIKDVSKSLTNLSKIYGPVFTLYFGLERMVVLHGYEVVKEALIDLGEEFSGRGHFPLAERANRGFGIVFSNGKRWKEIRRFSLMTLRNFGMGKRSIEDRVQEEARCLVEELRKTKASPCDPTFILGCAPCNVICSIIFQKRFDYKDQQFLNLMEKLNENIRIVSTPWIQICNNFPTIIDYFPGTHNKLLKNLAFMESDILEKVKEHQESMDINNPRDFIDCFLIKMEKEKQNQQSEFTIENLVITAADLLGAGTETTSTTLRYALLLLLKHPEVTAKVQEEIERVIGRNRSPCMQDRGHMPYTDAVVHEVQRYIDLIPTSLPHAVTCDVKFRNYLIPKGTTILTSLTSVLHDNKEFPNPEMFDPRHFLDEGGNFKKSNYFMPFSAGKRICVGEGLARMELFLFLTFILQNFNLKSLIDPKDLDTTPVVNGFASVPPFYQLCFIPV

[4] = biological target: Cytochrome P450 2D6 (Homo sapiens, UniProt P10635); assay: Inhibition of CYP2D6 in human liver microsomes using bufuralol hydrochloride salt as substrate incubated for 20 mins in presence of NADPH by LC-MS/MS analysis; format: ADME
Sequence of Cytochrome P450 2D6 (P10635 whole entry): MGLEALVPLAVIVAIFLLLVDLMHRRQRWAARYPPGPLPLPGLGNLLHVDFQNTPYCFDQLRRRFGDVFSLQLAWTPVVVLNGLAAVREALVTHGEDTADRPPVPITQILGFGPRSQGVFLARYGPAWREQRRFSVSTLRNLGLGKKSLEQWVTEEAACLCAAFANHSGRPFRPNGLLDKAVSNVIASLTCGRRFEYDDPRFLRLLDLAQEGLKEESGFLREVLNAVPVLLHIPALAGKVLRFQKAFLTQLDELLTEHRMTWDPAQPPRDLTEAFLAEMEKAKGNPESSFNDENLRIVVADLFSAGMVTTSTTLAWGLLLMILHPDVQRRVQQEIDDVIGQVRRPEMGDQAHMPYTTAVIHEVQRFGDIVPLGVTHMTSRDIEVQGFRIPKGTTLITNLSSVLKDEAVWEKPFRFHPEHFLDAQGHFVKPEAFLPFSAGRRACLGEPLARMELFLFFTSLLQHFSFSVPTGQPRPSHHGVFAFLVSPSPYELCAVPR

[5] = biological target: CYP3A4 (Homo sapiens, UniProt P08684); assay: Ratio of IC50 for time-dependent inhibition of CYP3A4 in human liver microsomes using midazolam hydrochloride as substrate in presence of NADPH to IC50 for time-dependent inhibition of CYP3A4 in human liver microsomes using midazolam hydrochloride as substrate absence of NADPH; details: probe midazolam hydrochloride, read-out: Ratio IC50
Sequence of CYP3A4 (P08684 whole entry): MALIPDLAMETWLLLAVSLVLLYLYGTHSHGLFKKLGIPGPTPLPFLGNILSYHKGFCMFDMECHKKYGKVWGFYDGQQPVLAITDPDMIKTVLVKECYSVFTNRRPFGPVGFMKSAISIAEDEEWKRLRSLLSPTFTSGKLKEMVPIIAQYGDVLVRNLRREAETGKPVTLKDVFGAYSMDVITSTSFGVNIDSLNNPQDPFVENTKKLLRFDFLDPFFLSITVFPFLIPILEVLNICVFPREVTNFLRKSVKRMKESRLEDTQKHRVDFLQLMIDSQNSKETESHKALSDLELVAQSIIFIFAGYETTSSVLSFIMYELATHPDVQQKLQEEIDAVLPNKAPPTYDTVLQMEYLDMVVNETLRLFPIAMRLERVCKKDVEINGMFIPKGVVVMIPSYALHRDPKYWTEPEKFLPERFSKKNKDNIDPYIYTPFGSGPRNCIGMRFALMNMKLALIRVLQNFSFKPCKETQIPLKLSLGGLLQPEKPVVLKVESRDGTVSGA

[6] = Half life in mouse at 0.5 mg/kg, iv; format: ADME, organism-based; details: in vivo
[7] = AUC (0 to last) in mouse at 2 mg/kg, po; format: ADME, organism-based; design: dose 2 mg/kg, time 0 - last, route oral; details: in vivo
[8] = Clearance in dog at 0.5 mg/kg, iv; format: ADME, organism-based, Canis lupus familiaris; details: in vivo
[9] = Oral bioavailability in dog at 2 mg/kg; format: ADME, organism-based, Canis lupus familiaris; details: in vivo
[10] = Terminal half life in cynomolgus monkey at 0.5 mg/kg, iv; format: ADME, organism-based, Macaca fascicularis; details: in vivo, read-out: beta t1/2 (converted)
[11] = Oral bioavailability in cynomolgus monkey at 2 mg/kg; format: ADME, organism-based, Macaca fascicularis; details: in vivo
[12] = biological target: C-C chemokine receptor type 10 (Homo sapiens) (UniProt P46092); assay: Antagonist activity at human Gi/G0-coupled CCR10 receptor expressed in human U2OS cells assessed as inhibition of CCL27-induced beta arrestin2 recruitment at 500 nM preincubated for 30 mins followed by CCL27 stimulation and measured after 90 to 180 mins by pathhunter assay; format: cell-based
Sequence of C-C chemokine receptor type 10 (Homo sapiens) (P46092 whole entry): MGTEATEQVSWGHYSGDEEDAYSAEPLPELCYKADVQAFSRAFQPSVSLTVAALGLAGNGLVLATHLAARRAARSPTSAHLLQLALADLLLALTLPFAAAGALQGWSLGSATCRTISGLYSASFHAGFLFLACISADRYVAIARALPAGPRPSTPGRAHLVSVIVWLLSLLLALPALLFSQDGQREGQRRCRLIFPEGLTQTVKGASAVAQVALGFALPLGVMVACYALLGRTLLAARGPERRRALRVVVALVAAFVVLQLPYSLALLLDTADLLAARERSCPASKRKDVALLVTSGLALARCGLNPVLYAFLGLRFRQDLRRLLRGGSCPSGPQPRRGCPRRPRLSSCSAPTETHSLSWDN

[13] = biological target: C-C chemokine receptor type 2 (Homo sapiens) (UniProt P41597); assay: Antagonist activity at human Gi/G0-coupled […]-induced beta arrestin2 recruitment at 500 nM preincubated for 30 mins […] and measured after 90 to 180 mins by pathhunter assay
Sequence of C-C chemokine receptor type 2 (Homo sapiens) (P41597 whole entry, looked up): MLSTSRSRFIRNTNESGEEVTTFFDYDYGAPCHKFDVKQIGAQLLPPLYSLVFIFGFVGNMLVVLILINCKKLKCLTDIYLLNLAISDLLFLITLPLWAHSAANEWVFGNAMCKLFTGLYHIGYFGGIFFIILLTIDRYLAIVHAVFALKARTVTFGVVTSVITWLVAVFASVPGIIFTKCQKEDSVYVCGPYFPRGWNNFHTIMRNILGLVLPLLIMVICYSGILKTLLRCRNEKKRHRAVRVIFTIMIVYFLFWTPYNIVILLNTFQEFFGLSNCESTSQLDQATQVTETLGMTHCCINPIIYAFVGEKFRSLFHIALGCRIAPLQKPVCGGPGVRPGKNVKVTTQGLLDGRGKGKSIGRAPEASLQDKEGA

[14] = biological target: C-C chemokine receptor type 3 (Homo sapiens) (UniProt P51677); assay: Antagonist activity at human Gi/G0-coupled CCR3 receptor expressed in CHO-K1 cells assessed as inhibition of CCL13-induced beta arrestin2 recruitment at 500 nM preincubated for 30 mins followed by CCL13 stimulation and measured after 90 to 180 mins by pathhunter assay; format: cell-based
Sequence of C-C chemokine receptor type 3 (Homo sapiens) (P51677 whole entry): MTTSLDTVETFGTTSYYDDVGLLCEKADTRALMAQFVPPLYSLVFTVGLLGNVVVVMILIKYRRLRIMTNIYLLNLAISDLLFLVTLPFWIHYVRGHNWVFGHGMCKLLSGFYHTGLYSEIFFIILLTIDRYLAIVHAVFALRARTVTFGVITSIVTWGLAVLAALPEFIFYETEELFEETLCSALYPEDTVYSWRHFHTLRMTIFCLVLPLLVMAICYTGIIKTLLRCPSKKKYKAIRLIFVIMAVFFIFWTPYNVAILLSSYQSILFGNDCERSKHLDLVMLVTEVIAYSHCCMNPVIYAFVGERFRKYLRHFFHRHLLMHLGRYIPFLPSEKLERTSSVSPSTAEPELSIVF

[15] = biological target: C-C chemokine receptor type 5 (Homo sapiens) (UniProt P51681); assay: Antagonist activity at human Gi/G0-coupled CCR5 receptor expressed in CHOK1 cells assessed as inhibition of CCL3-induced beta arrestin2 recruitment at 500 nM preincubated for 30 mins followed by CCL3 stimulation and measured after 90 to 180 mins by pathhunter assay; format: cell-based; details: CHO-K1
Sequence of C-C chemokine receptor type 5 (Homo sapiens) (P51681 whole entry, looked up): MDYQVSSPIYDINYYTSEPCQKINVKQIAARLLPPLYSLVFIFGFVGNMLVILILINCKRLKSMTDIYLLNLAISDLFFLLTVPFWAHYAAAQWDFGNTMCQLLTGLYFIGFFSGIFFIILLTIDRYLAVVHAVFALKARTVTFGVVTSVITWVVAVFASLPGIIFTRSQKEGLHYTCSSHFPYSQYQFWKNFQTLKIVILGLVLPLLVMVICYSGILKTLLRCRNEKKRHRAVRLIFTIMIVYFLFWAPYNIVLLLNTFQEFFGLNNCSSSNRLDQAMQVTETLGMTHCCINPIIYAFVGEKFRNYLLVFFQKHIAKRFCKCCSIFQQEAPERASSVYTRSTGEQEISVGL

[16] = biological target: C-X-C chemokine receptor type 1 (Homo sapiens) (UniProt P25024); assay: Antagonist activity at human Gi/G0-coupled CXCR1 expressed in CHOK1 cells assessed as inhibition of CXCL8-induced beta arrestin2 recruitment at 500 nM preincubated for 30 mins followed by CXCL8 stimulation and measured after 90 to 180 mins by pathhunter assay; format: cell-based; details: CHO-K1
Sequence of C-X-C chemokine receptor type 1 (Homo sapiens) (P25024 whole entry): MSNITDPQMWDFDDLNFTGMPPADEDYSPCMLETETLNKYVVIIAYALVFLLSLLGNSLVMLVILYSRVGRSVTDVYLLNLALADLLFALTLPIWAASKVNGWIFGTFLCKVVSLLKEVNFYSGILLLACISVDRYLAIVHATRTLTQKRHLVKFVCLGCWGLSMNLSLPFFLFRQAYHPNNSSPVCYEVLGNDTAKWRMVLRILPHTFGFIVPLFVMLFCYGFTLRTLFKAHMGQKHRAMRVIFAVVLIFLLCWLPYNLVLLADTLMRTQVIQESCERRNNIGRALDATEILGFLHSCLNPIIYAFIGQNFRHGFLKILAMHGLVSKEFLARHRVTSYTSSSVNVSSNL

[17] = biological target: C-X-C chemokine receptor type 5 (Homo sapiens) (UniProt P32302); assay: Antagonist activity at human Gi/G0-coupled CXCR5 assessed as inhibition of CXCL13-induced beta arrestin2 recruitment at 500 nM preincubated for 30 mins followed by CXCL13 stimulation and measured after 90 to 180 mins by pathhunter assay
Sequence of C-X-C chemokine receptor type 5 (Homo sapiens) (P32302 whole entry): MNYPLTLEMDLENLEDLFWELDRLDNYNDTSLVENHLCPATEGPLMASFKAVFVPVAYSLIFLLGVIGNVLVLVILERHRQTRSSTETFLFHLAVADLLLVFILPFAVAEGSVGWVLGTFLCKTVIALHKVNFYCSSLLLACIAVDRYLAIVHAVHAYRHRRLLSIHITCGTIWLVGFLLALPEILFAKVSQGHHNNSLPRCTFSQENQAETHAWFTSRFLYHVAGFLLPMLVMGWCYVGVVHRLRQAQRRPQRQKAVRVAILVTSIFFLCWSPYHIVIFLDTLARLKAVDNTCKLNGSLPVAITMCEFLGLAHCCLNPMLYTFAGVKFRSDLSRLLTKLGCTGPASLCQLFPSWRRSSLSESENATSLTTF

[18] = biological target: Atypical chemokine receptor 3 (Homo sapiens) (UniProt P25106); assay: Antagonist activity at human CXCR7 assessed as inhibition of CXCL12-induced beta arrestin2 recruitment at 500 nM preincubated for 30 mins followed by CXCL12 stimulation and measured after 90 to 180 mins by pathhunter assay
Sequence of Atypical chemokine receptor 3 (Homo sapiens) (P25106 whole entry): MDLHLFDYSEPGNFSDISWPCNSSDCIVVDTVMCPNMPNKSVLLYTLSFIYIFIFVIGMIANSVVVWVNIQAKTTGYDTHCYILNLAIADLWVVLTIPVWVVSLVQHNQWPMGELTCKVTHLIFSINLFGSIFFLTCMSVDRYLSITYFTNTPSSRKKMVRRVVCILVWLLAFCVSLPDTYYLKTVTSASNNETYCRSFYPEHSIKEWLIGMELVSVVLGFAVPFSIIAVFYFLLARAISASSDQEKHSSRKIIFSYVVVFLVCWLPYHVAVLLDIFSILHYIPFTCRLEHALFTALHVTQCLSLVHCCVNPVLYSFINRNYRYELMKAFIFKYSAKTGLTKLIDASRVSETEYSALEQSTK

[19] = system: CT26; assay: Antitumor activity against mouse CT26 cells allografted in Balb/c mouse assessed as reduction in tumor volume at 50 mg/kg, po qd for 28 days starting from 3 days post inoculation measured twice weekly; format: functional, organism-based
[20] = system: CT26; assay: Antitumor activity against mouse CT26 cells allografted in Balb/c mouse assessed as reduction in tumour volume at 50 mg/kg, po qd for 28 days starting from 3 days post inoculation measured twice weekly in presence of checkpoint inhibitor anti-PD-L1; format: functional, organism-based
[21] = system: Panc02; assay: Antitumor activity against mouse Panc02 cells allografted in C57BL/6 mouse assessed as reduction in tumor growth at 50 mg/kg, po qd for 38 days; format: functional, organism-based
In short: (§1)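 Pan02-OVA syngeneic tumor model. Compound given 50 mg/kg PO QD on a therapeutic schedule, alone or combined with anti-CTLA-4 antibody; tumor growth tracked. Groups compared by two-tailed t-test.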

[22] = system: Panc02; assay: Antitumor activity against mouse Panc02 cells allografted in C57BL/6 mouse assessed as reduction in tumor growth at 50 mg/kg, po qd for 38 days in presence of anti-CTLA-4; format: functional, organism-based; in short: as §1

`C[C@H](c1ccc(Cl)cc1Cl)n1nc(C#N)c2ncc(N3CC([C@H]4CCCN(CCO)C4)C3)nc21` showed a bioavailability [1] of 49%, an IC50 [2] greater than 40 µM and an IC50 [3] greater than 40 µM. For the same compound, the IC50 [4] was greater than 40 µM, the IC50 shift [5] was 1.2 and the half-life [6] was 6.9 h. The AUC(0-t) [7] was 751 ng·h/mL, the clearance [8] was 7.3 mL/min/kg and the bioavailability [9] was 44%. For the same compound, the half-life [10] was 10.7 h, the bioavailability [11] was 41% and the Activity [12] was “inactive”. For the same compound, the Activity [13] was “inactive”, the Activity [14] was “inactive” and the Activity [15] was “inactive”. For the same compound, the Activity [16] was “inactive”, the Activity [17] was “inactive” and the Activity [18] was “inactive”. The Activity [19] was “Active”, the Activity [20] was “Active” and the Activity [21] was “Active”. The Activity [22] was “Active”.
